RGS4 pot – RGS4 potentiators or activators, primary screen, cell-based, HEK293 M3R inducible RGS4, calcium flux. carbachol calcium flux Fluo4; active compounds read low. B-score at 10 µM. hit rate 0.92% among 310,000;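 active = B-score of the integrated calcium signal more than 4 SD below the library mean, with starting fluorescence not abnormally high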;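 also: negative B-score means reduced calcium response which marks RGS4 activation or potentiation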
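System: HEK293 FlpIn-TREx cells, stable M3R, doxycycline-inducible RGS4. Timing: overnight RGS4 induction, 30 min dye load 37 °C, 20 min compound RT. Also added: carbachol, ECmax concentration. Measured by: Fluo4 fluorescence kinetic imaging of calcium. Evaluation: integrated calcium ratio converted to B score.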
MrgX1 antagonist – antagonists of human MrgX1 receptor, primary screen, HEK293 cells, Fluo-4 calcium flux | BAM8-22 antagonism; active compounds read low | B-score at 10 µM | hit rate 1.3% among 310,000 | AID 588676, 2011;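 active = calcium-response B-score plate-corrected more than 3 library SD below zero, starting fluorescence within 5 deviations, no agonist response on first addition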;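 also: peak minus trough fluorescence over baseline after final BAM8-22 challenge near maximal dose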
Target sequence (Q96LB2 whole entry, looked up): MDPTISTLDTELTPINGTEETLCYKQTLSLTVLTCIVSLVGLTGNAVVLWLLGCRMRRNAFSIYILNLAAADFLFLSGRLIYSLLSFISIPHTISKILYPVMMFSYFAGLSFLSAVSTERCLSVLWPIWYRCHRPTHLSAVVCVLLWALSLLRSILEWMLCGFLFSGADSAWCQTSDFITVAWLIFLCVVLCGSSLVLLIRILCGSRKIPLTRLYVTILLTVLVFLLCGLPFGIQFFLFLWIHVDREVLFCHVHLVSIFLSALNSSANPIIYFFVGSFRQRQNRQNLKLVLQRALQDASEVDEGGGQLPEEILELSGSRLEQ
MrgX1 allo act – positive allosteric modulators of MrgX1, primary screen, HEK293 cells, Fluo-4 calcium flux | FDSS; active compounds read high | B-score at 10 µM | hit rate 0.63% among 310,000 | AID 588675, 2011;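 active = plate-corrected calcium response at least 3 library SD above typical, normal starting fluorescence, not activating the receptor alone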;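 also: compound read alongside a low EC10 to EC30 dose of BAM8-22 agonist; peak minus trough fluorescence over baseline measured at the second addition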
MrgX1 agonist – agonists of human MrgX1 receptor, primary screen, HEK293 cells, Fluo-4 calcium flux; Mas-related G-protein coupled receptor member X1 (Homo sapiens), Q96LB2; Fluo-4 calcium fluorescence, agonist mode; active compounds read high; B-score at 10 µM; hit rate 0.44% among 310,000; AID 588627, 2011;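 active = calcium response B-score plate-corrected fluorescence ratio at least 3 library SD, with starting fluorescence B-score inside 5 SD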
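Material: HEK293 cells stably expressing human MrgX1 receptor | Quantity: 15,000 cells per well | Times: Cells plated overnight, dye loaded 0.5 h 37 °C, 0.5 h room temperature | Measured by: Kinetic Fluo-4 NW fluorescence of intracellular calcium | Control set: Positive and negative controls per plate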
RGS4 inh – RGS4 inhibitors, primary screen, cell-based, HEK293 M3R inducible RGS4, calcium flux; Fluo-4 calcium flux; active compounds read high; triggered by carbachol at its EC20; Regulator of G-protein signaling 4 (Homo sapiens), P49798; hit rate 0.45% among 310,000; B-score at 10 µM; AID 463165, 2010;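 active = B-score, a plate-corrected calcium signal, over three deviations above library mean, with baseline fluorescence within five deviations of library mean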;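 also: RGS4 expression induced by doxycycline in cells with stable M3 receptor; B-score is computed from the integrated fluorescence ratio over baseline after carbachol; higher B-score means a larger calcium signal and so more RGS4 inhibition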
Target sequence (P49798 whole entry, looked up): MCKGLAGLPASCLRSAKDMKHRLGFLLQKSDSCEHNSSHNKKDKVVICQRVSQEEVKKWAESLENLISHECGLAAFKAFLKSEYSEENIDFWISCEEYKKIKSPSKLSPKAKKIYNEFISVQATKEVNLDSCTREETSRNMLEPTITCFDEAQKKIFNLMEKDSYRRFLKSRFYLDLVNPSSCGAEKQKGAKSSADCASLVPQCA
MrgX1 antag conf – MrgX1 receptor antagonists, duplicate retest, confirmation, HEK293 cells, Fluo-4 calcium flux. shares compounds with MrgX1 antagonist. BAM8-22 calcium flux; active compounds read low. remaining BAM8-22 calcium response % of control (active compounds read low), % at 10 µM. hit rate 19% among 2,300. AID 602420, 2012;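 active = remaining agonist calcium response no higher than 100% minus 3 SD of agonist-only control wells, with starting fluorescence near control levels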;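 also: agonist BAM8-22 given at a near maximal EC90 to ECmax level; peak minus minimum fluorescence divided by baseline after agonist addition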
HEK293 Ca flux – nonspecific calcium signal in parental HEK293, confirmation, counter-screen for MrgX1 antagonist project, parental HEK293 cells, Fluo-4 calcium flux; shares compounds with MrgX1 antagonist; Fluo-4 calcium fluorescence, FDSS; fluorescence ratio F(max-min)/F0 at 10 µM; hit rate 2% among 4,000; AID 624111, 2012;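 active = duplicate-averaged calcium fluorescence ratio at least three times the standard deviation of buffer wells, a nonspecific response in parental cells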
HEK293 Ca counter – calcium response in parental HEK293 cells, primary screen, counter-screen for MrgX1 allosteric activator project, cell-based, Fluo-4 calcium flux, duplicate; shares compounds with MrgX1 antagonist; Fluo-4 fluorescence ratio; active compounds read high; fluorescence ratio F(max-min)/F0 at 10 µM; hit rate 0.4% among 4,000;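 active = calcium fluorescence ratio, averaged over duplicates, at least 3 SD of the buffer-well ratio, meaning a nonspecific response in receptor-free cells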;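 also: untransfected parental HEK293 lacking MrgX1 used as counterscreen for MrgX1 allosteric activators; fluorescence change taken during the second addition on a kinetic imager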
HEK293 Ca cntr2 – calcium response in parental HEK293 cells, primary screen, counter-screen for MrgX1 agonist project, cell-based, Fluo-4 calcium flux, duplicate, agonist mode; shares compounds with MrgX1 antagonist; Fluo-4 calcium fluorescence (FDSS); active compounds read high; fluorescence ratio F(max-min)/F0 at 10 µM; hit rate 8.7% among 4,000; AID 624115, 2012;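 active = calcium fluorescence ratio at least three times the spread of buffer wells, meaning a non-specific response in parental cells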
Hits are given with their value; n = inactive; x = no result given. Sampled rows, rich in hits. Any-hit rate of the full collection: about 3.5%.

SMILES	RGS4 pot	MrgX1 antagonist	MrgX1 allo act	MrgX1 agonist	RGS4 inh	MrgX1 antag conf	HEK293 Ca flux	HEK293 Ca counter	HEK293 Ca cntr2
Cc1cc(C)cc(NC(=O)COC(=O)CCCNC(=O)c2ccc(Cl)cc2)c1	n	-9.69	n	n	n	76.6%	n	n	n
O=C(Nc1ccc(C(=O)N2CCCCC2)cc1)c1ccccc1Br	n	-5.62	n	n	n	n	n	n	n
COc1ccc(S(=O)(=O)N2CCCC2CNC(=O)C(=O)NCc2ccccc2Cl)cc1 (stereo unspecified)	n	n	n	n	n	x	x	x	x
Cc1ccccc1C(=O)N/N=C/c1ccc([N+](=O)[O-])s1	n	n	n	n	n	x	x	x	x
CCCOC(=O)c1ccc(NC(=O)CC(C)(C)C)cc1	n	-4.53	n	n	n	n	n	n	n
COC(C(=O)NC(C(C)C)C(C)C)c1ccccc1 (stereo unspecified)	n	-5.9	n	n	n	n	n	n	n
O=C(COc1ccc2c3c(c(=O)oc2c1)CCC3)NC(Cc1ccc(Cl)cc1)C(=O)O (stereo unspecified)	n	n	n	n	n	x	x	x	x
c1cc[n+](CCC[n+]2ccccc2)cc1	n	n	n	n	n	x	x	x	x
O=C1c2cnccc2CN1Cc1ccccc1	n	-5.3	n	n	n	n	n	n	n
CCCCOc1ccc(NC(=O)CCSc2nccn2C)cc1	n	n	n	n	n	x	x	x	x
CCc1nc(SCC(=O)c2ccccc2)c2c(=O)n(C)c(=O)n(C)c2n1	n	n	n	n	n	x	x	x	x
CCOC(=O)C1=C(CSc2nc3c(cc2C#N)CN(C)CC3)OC(N)=C(C#N)C1c1ccccc1 (stereo unspecified)	x	n	n	n	x	x	x	x	x
CS(=O)(=O)N(Cc1ccc(Cl)cc1)c1ccc(C(=O)NCCC2=CCCCC2)cc1	n	-5.4	n	n	n	n	n	n	n
CC(C)OC(=O)CSc1nc(-c2ccc(F)cc2)nc2ccc(F)cc12	n	-10	n	n	n	n	n	n	n
c1ccc2[nH]c(CN3CCN(c4ncnc5c4oc4ccccc45)CC3)nc2c1	x	-6.4	n	n	x	n	n	n	n
CCOC(=O)N1CCN(Cc2cc(Cl)c3cccnc3c2O)CC1	n	n	n	n	n	x	x	x	x
O=c1c2ccccc2nc(CSc2nnnn2-c2ccccc2)n1-c1ccccc1Cl	n	n	n	n	n	x	x	x	x
C=C1c2cc(C)ccc2NC(=O)N1c1ccc(C)cc1	n	n	n	n	n	x	x	x	x
CCc1nnc(NC(=O)c2nc(S(=O)(=O)Cc3ccc(C)cc3)ncc2Cl)s1	n	-7.2	n	n	n	73%	n	n	n
O=C(COc1ccc(S(=O)(=O)N2CCOCC2)cc1)NCc1ccccn1	n	n	n	n	n	x	x	x	x
COc1ccc2oc(C(=O)OCC(=O)NCc3ccco3)c(C)c2c1	n	-6.4	n	n	n	n	n	n	n
C=C(C)COc1ccc(-c2[nH]ncc2Oc2ccccc2OC)c(O)c1	n	n	n	n	n	x	x	x	x
Oc1ccccc1-c1nnc(SCCN2CCOCC2)n1Cc1ccccc1	n	-6.8	n	n	n	n	n	n	n
CC(C)C(=O)Nc1ccc(C(=O)NNC(=S)NC(=O)c2cccs2)cc1	n	n	n	n	n	x	x	x	x
CCN1CCN(/C=N/c2nc3c(s2)CCCC3)CC1	n	-4.5	n	n	n	n	n	n	n
SMILES	RGS4 pot	MrgX1 antagonist	MrgX1 allo act	MrgX1 agonist	RGS4 inh	MrgX1 antag conf	HEK293 Ca flux	HEK293 Ca counter	HEK293 Ca cntr2
Cc1ncc(CO)c2c1Oc1nc(-c3ccccc3)nc(SCC(=O)N3CCOCC3)c1C2	n	n	n	n	n	x	x	x	x
O=C(O)CSCC(=O)N1N=C2/C(=C/c3ccccc3)CCCC2C1c1ccccc1 (stereo unspecified)	n	n	n	n	n	x	x	x	x
COC(=O)[C@@H]1C[C@@]2(Br)c3ccccc3N(S(=O)(=O)c3ccccc3)[C@H]2N1C(=O)OC	n	-6	n	n	n	n	n	n	61
CC1(C)CC(CC(=O)O)(c2ccc(F)cc2)CCO1 (stereo unspecified)	n	-6	n	n	n	n	n	n	n
CC1=CC2=NC(=O)/C(=C\c3cc(C)n(-c4ccccc4F)c3C)C(=N)N2O1	n	n	n	n	n	x	x	x	x
CCOC(=O)c1cc(-c2ccccc2)n(Cc2cc(CC)no2)n1	n	-5.5	n	n	n	n	n	n	n
CS(=O)(=O)N(CCc1ccccc1)CC(=O)Nc1ccc(OCc2ccccc2)cc1	n	n	n	n	n	x	x	x	x
O=C(CSc1nc2ccccc2c(=O)n1-c1ccc(F)cc1F)Nc1ccc(N2CCOCC2)cc1	n	n	n	n	n	x	x	x	x
O=C(O)Cc1sc(NC2CCCCC2)nc1-c1ccc(Cl)cc1	n	-9.6	n	n	n	82%	n	n	n
O=C(NCC1CCCN1S(=O)(=O)c1cccs1)c1ccccc1 (stereo unspecified)	n	n	n	n	n	x	x	x	x
Cc1cccc(Cn2cc(/C=C/[N+](=O)[O-])c3ccccc32)c1	n	n	n	n	n	x	x	x	x
COc1ccc(CNc2nc(-c3ccccc3)nn2C(=O)c2cccs2)cc1	n	-4.88	n	n	n	n	n	n	54.6
CCCCn1c(N)c(N(CCOC)C(=O)COC(=O)c2cc(CCC)c(C)s2)c(=O)[nH]c1=O	n	n	n	n	n	x	x	x	x
NC(=S)Cc1ccc(Cl)cc1Cl	n	n	n	n	n	x	x	x	x
Cc1ccc(S(=O)(=O)NCC(c2cccnc2)N2CCc3ccccc32)cc1 (stereo unspecified)	n	n	n	n	n	x	x	x	x
CCOC(=O)N1CCN(C(=O)C2COc3ccccc3O2)CC1 (stereo unspecified)	n	-7.8	n	n	n	n	n	n	n
Cc1nn2c(NCc3ccccn3)cc(C(C)C)nc2c1-c1ccccc1	n	n	n	n	n	x	x	x	x
COC(=O)C1CCN(C(=O)C(C)Oc2ccc(Cl)cc2Cl)CC1 (stereo unspecified)	n	-9.9	n	n	n	n	n	n	n
